Measurements as given in ChEMBL document CHEMBL1150669, “Isolation and characterization of novel oligosaccharides related to Ziracin” (2002).

Assays:
Type in all cases: functional
Staphylococcus aureus [1] = test: Antimicrobial activity against Staphylococcus aureus at 20 ug/8 mm disk at pH 8 by agar diffusion method
Method in brief: (§1)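 Agar disk diffusion against S. aureus. Samples dissolved at 1 mg/mL in CH2Cl2/MeOH (95:5 v/v), plus a 10-fold dilution in the same vehicle; 20 µL of each applied to 8 mm paper disks and air-dried 30 min. Disks placed on S. aureus-seeded agar at pH 7 and pH 8, incubated overnight at 35 °C. Read-out: inhibition zone diameter (mm).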

Staphylococcus aureus [2] = test: Antimicrobial activity against Staphylococcus aureus at 2 ug/8 mm disk at pH 7 by agar diffusion method; method in brief: as §1
Staphylococcus aureus [3] = test: Antimicrobial activity against Staphylococcus aureus at 2 ug/8 mm disk at pH 8 by agar diffusion method; method in brief: as §1
Staphylococcus aureus [4] = test: Antimicrobial activity against Staphylococcus aureus at 20 ug/8 mm disk at pH 7 by agar diffusion method; method in brief: as §1

| SMILES | inhibition zone (IZ) (Staphylococcus aureus [1]) | inhibition zone (IZ) (Staphylococcus aureus [2]) | inhibition zone (IZ) (Staphylococcus aureus [3]) | inhibition zone (IZ) (Staphylococcus aureus [4]) |
| --- | --- | --- | --- | --- |
| COC[C@H]1O[C@@H](O[C@@H]2OC[C@@H]3O[C@@]4(OC[C@@H](OC(=O)c5c(C)cc(O)cc5O)[C@@H]5OCO[C@H]54)O[C@H]3[C@H]2O)[C@@H](OC)[C@@H](O)[C@@H]1O[C@@H]1O[C@H](C)[C@H](OC)[C@H](O[C@@H]2O[C@H](C)[C@H]3O[C@]4(C[C@@H](O)[C@H](O[C@H]5C[C@@H](O[C@H]6C[C@](C)([N+](=O)[O-])[C@@H](OC)[C@H](C)O6)[C@H](OC(=O)c6c(C)cc(O)c(Cl)c6O)[C@@H](C)O5)[C@@H](C)O4)O[C@]3(C)[C@@H]2O)[C@H]1O | 18 mm | 17 mm | 16 mm | 22 mm |
| COC[C@H]1O[C@@H](O[C@@H]2OC[C@@H]3O[C@@]4(OC[C@@H](OC(=O)c5c(C)cc(O)cc5O)[C@@H]5OCO[C@H]54)O[C@H]3[C@H]2O)[C@@H](OC)[C@@H](O)[C@@H]1O[C@@H]1O[C@H](C)[C@H](OC)[C@H](O[C@@H]2O[C@H](C)[C@H]3O[C@]4(C[C@@H](O)[C@H](O[C@H]5C[C@@H](O[C@H]6C[C@](C)([N+](=O)[O-])[C@@H](OC)[C@H](C)O6)[C@H](OC(=O)c6c(C)cc(O)c(Cl)c6OC)[C@@H](C)O5)[C@@H](C)O4)O[C@]3(C)[C@@H]2O)[C@H]1O | 17 mm | 17 mm | 16 mm | 20 mm |
| COC[C@H]1O[C@@H](O[C@@H]2OC[C@@H]3O[C@@]4(OC[C@@H](OC(=O)c5c(C)cc(O)cc5O)[C@@H]5OCO[C@H]54)O[C@H]3[C@H]2O)[C@@H](OC)[C@@H](O)[C@@H]1O[C@@H]1O[C@H](C)[C@H](OC)[C@H](O[C@@H]2O[C@H](C)[C@H]3O[C@]4(C[C@@H](O)[C@H](O[C@H]5C[C@@H](O[C@H]6C[C@](C)([N+](=O)[O-])[C@@H](OC)[C@H](C)O6)[C@H](OC(=O)c6c(C)c(Cl)c(O)c(Cl)c6OC)[C@@H](C)O5)[C@@H](C)O4)O[C@]3(C)[C@@H]2O)[C@H]1O [EVERNIMICIN] | 21 mm | 23 mm | 19 mm | 26 mm |
| COC[C@H]1O[C@@H](O[C@@H]2OC[C@@H]3O[C@@]4(OC[C@@H](OC(=O)c5c(C)cc(O)cc5O)[C@H](OC=O)[C@H]4O)O[C@H]3[C@H]2O)[C@@H](OC)[C@@H](O)[C@@H]1O[C@@H]1O[C@H](C)[C@H](OC)[C@H](O[C@@H]2O[C@H](C)[C@H]3O[C@]4(C[C@@H](O)[C@H](O[C@H]5C[C@@H](O[C@H]6C[C@](C)([N+](=O)[O-])[C@@H](OC)[C@H](C)O6)[C@H](OC(=O)c6c(C)c(Cl)c(O)c(Cl)c6OC)[C@@H](C)O5)[C@@H](C)O4)O[C@]3(C)[C@@H]2O)[C@H]1O | 18 mm | 17 mm | 15 mm | 21 mm |
| COC[C@H]1O[C@@H](O[C@@H]2OC[C@@H]3O[C@@]4(OC[C@@H](OC(=O)c5c(C)cc(O)cc5O)[C@@H]5OCO[C@H]54)O[C@H]3[C@H]2O)[C@@H](OC)[C@@H](O)[C@@H]1O[C@@H]1O[C@H](C)[C@H](OC)[C@H](O[C@@H]2O[C@H](C)[C@H]3O[C@]4(C[C@@H](O)[C@H](O[C@H]5C[C@@H](O[C@H]6C[C@](C)([N+](=O)[O-])[C@@H](O)[C@H](C)O6)[C@H](OC(=O)c6c(C)c(Cl)c(O)c(Cl)c6OC)[C@@H](C)O5)[C@@H](C)O4)O[C@]3(C)[C@@H]2O)[C@H]1O | 20 mm | 20 mm | 18 mm | 23 mm |
| COC[C@H]1O[C@@H](O[C@@H]2OC[C@@H]3O[C@@]4(OC[C@@H](OC(=O)c5c(C)cc(O)cc5O)[C@@H]5OCO[C@H]54)O[C@H]3[C@H]2O)[C@@H](OC)[C@@H](O)[C@@H]1O | 8 mm | 8 mm | 8 mm | 10 mm |
